{"source": "ChEMBL document CHEMBL1137670", "about": "“First occurrence of an IMP metallo-beta-lactamase in Aeromonas caviae: IMP-19 in an isolate from France” (2007)", "key": {"[1]": {"substrate": "CC(C)(O/N=C(\\C(=O)N[C@@H]1C(=O)N2C(C(=O)[O-])=C(C[n+]3ccccc3)CS[C@H]12)c1csc(N)n1)C(=O)O", "experiment": "(§1) Activity of Aeromonas caviae A324R metallo-beta-lactamase IMP-19 expressed in Escherichia coli DH5alpha by computerized microacidimetric method", "summary_of_the_method": "(§2)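 IMP-19 purified from sonicated recombinant E. coli DH5alpha(pIP19). Purification: SP Sepharose in 50 mM MES-NaOH pH 6.0 with 0–500 mM NaCl gradient, then 5 mM ZnCl2 and Superose 12 in 20 mM MES-NaOH–100 mM NaCl pH 6.0; purity >97% by SDS-PAGE. Km and kcat measured three times by computerized microacidimetry; variation coefficients at most 10%.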"}, "[2]": {"substrate": "CO[C@@]1(NC(=O)Cc2cccs2)C(=O)N2C(C(=O)O)=C(COC(N)=O)CS[C@@H]21", "experiment": "as §1", "summary_of_the_method": "as §2"}, "[3]": {"substrate": "CC1(C)S[C@@H]2[C@H](NC(=O)[C@H](N)c3ccc(O)cc3)C(=O)N2[C@H]1C(=O)O", "experiment": "as §1", "summary_of_the_method": "as §2"}, "[4]": {"substrate": "CCN1CCN(C(=O)N[C@@H](C(=O)N[C@@H]2C(=O)N3[C@@H]2SC(C)(C)[C@@H]3C(=O)O)c2ccccc2)C(=O)C1=O", "experiment": "as §1", "summary_of_the_method": "as §2"}, "[5]": {"substrate": "C[C@@H](O)[C@H]1C(=O)N2C(C(=O)O)=C(SCCNC=N)C[C@H]12", "experiment": "as §1", "summary_of_the_method": "as §2"}, "[6]": {"substrate": "C[C@H]1[C@H](NC(=O)/C(=N\\OC(C)(C)C(=O)O)c2csc(N)n2)C(=O)N1S(=O)(=O)O", "experiment": "as §1", "summary_of_the_method": "as §2"}, "[7]": {"substrate": "CC(=O)OCC1=C(C(=O)O)N2C(=O)[C@@H](NC(=O)Cc3cccs3)[C@H]2SC1", "experiment": "as §1", "summary_of_the_method": "as §2"}, "[8]": {"substrate": "CO/N=C(\\C(=O)N[C@@H]1C(=O)N2C(C(=O)[O-])=C(C[n+]3cccc4c3CCC4)CS[C@H]12)c1csc(N)n1", "experiment": "as §1", "summary_of_the_method": "as §2"}, "[9]": {"substrate": "C[C@@H](O)[C@H]1C(=O)N2C(C(=O)O)=C(S[C@@H]3CN[C@H](C(=O)N(C)C)C3)[C@H](C)[C@H]12", "experiment": "as §1", "summary_of_the_method": "as §2"}, "[10]": {"substrate": "CO/N=C(\\C(=O)N[C@@H]1C(=O)N2C(C(=O)O)=C(COC(C)=O)CS[C@H]12)c1csc(N)n1", "experiment": "as §1", "summary_of_the_method": "as §2"}, "[11]": {"substrate": "CC1(C)S[C@@H]2[C@H](NC(=O)[C@H](C(=O)O)c3ccsc3)C(=O)N2[C@H]1C(=O)O", "experiment": "as §1", "summary_of_the_method": "as §2"}, "[12]": {"substrate": "CC1(C)S[C@@H]2[C@H](NC(=O)Cc3ccccc3)C(=O)N2[C@H]1C(=O)O", "experiment": "as §1", "summary_of_the_method": "as §2"}, "[13]": {"substrate": "CO/N=C(\\C(=O)N[C@@H]1C(=O)N2C(C(=O)O)=C(COC(N)=O)CS[C@H]12)c1ccco1", "experiment": "as §1", "summary_of_the_method": "as §2"}, "[14]": {"substrate": "CC(C)(O/N=C(\\C(=O)N[C@@H]1C(=O)N2C(C(=O)[O-])=C(C[n+]3ccccc3)CS[C@H]12)c1csc(N)n1)C(=O)O", "experiment": "(§3) Ratio of Kcat to Km of Aeromonas caviae A324R metallo-beta-lactamase IMP-19 expressed in Escherichia coli DH5alpha by computerized microacidimetric method", "summary_of_the_method": "as §2"}, "[15]": {"substrate": "CO[C@@]1(NC(=O)Cc2cccs2)C(=O)N2C(C(=O)O)=C(COC(N)=O)CS[C@@H]21", "experiment": "as §3", "summary_of_the_method": "as §2"}, "[16]": {"substrate": "CC1(C)S[C@@H]2[C@H](NC(=O)[C@H](N)c3ccc(O)cc3)C(=O)N2[C@H]1C(=O)O", "experiment": "as §3", "summary_of_the_method": "as §2"}, "[17]": {"substrate": "CCN1CCN(C(=O)N[C@@H](C(=O)N[C@@H]2C(=O)N3[C@@H]2SC(C)(C)[C@@H]3C(=O)O)c2ccccc2)C(=O)C1=O", "experiment": "as §3", "summary_of_the_method": "as §2"}, "[18]": {"substrate": "C[C@@H](O)[C@H]1C(=O)N2C(C(=O)O)=C(SCCNC=N)C[C@H]12", "experiment": "as §3", "summary_of_the_method": "as §2"}, "[19]": {"substrate": "CC(=O)OCC1=C(C(=O)O)N2C(=O)[C@@H](NC(=O)Cc3cccs3)[C@H]2SC1", "experiment": "as §3", "summary_of_the_method": "as §2"}, "[20]": {"substrate": "CO/N=C(\\C(=O)N[C@@H]1C(=O)N2C(C(=O)[O-])=C(C[n+]3cccc4c3CCC4)CS[C@H]12)c1csc(N)n1", "experiment": "as §3", "summary_of_the_method": "as §2"}, "[21]": {"substrate": "C[C@@H](O)[C@H]1C(=O)N2C(C(=O)O)=C(S[C@@H]3CN[C@H](C(=O)N(C)C)C3)[C@H](C)[C@H]12", "experiment": "as §3", "summary_of_the_method": "as §2"}, "[22]": {"substrate": "CO/N=C(\\C(=O)N[C@@H]1C(=O)N2C(C(=O)O)=C(COC(C)=O)CS[C@H]12)c1csc(N)n1", "experiment": "as §3", "summary_of_the_method": "as §2"}, "[23]": {"substrate": "CC1(C)S[C@@H]2[C@H](NC(=O)[C@H](C(=O)O)c3ccsc3)C(=O)N2[C@H]1C(=O)O", "experiment": "as §3", "summary_of_the_method": "as §2"}, "[24]": {"substrate": "CC1(C)S[C@@H]2[C@H](NC(=O)Cc3ccccc3)C(=O)N2[C@H]1C(=O)O", "experiment": "as §3", "summary_of_the_method": "as §2"}, "[25]": {"substrate": "CO/N=C(\\C(=O)N[C@@H]1C(=O)N2C(C(=O)O)=C(COC(N)=O)CS[C@H]12)c1ccco1", "experiment": "as §3", "summary_of_the_method": "as §2"}}, "data": [{"protein": "IMP-19 (Aeromonas caviae), A8QUY6 (protein) MKKLFVLCVCFLCSITAAGAALPDLKIEKLEEGVYVHTSFEEVNGWGVVSKHGLVVLVNTDAYLIDTPFTATDTEKLVNWFVERGYKIKGTISSHFHSDSTGGIEWLNSQSIPTYASELTNELLKKDGKVQAKNSFSGVSYWLVKNKIEVFYPGPGHTQDNVVVWLPEKKILFGGCFVKPDGLGNLGDANLEAWPKSAKILMSKYVKAKLVVSSHSEIGDASLLKRTWEQAVKGLNESKKPSQPSN", "values": [{"measurement": "Km", "setting": "[1]", "result": 20, "unit": "µM"}, {"measurement": "kcat", "setting": "[1]", "result": 6.4, "unit": "s⁻¹"}, {"measurement": "Km", "setting": "[2]", "result": 33, "unit": "µM"}, {"measurement": "kcat", "setting": "[2]", "result": 9.7, "unit": "s⁻¹"}, {"measurement": "Km", "setting": "[3]", "result": 207, "unit": "µM"}, {"measurement": "kcat", "setting": "[3]", "result": 456, "unit": "s⁻¹"}, {"measurement": "Km", "setting": "[4]", "result": 148, "unit": "µM"}, {"measurement": "kcat", "setting": "[4]", "result": 41.2, "unit": "s⁻¹"}, {"measurement": "Km", "setting": "[5]", "result": 100, "unit": "µM"}, {"measurement": "kcat", "setting": "[5]", "result": 26.5, "unit": "s⁻¹"}, {"measurement": "kcat", "setting": "[6]", "result": "< 0.1", "unit": "s⁻¹"}, {"measurement": "Km", "setting": "[7]", "result": 76, "unit": "µM"}, {"measurement": "kcat", "setting": "[7]", "result": 11, "unit": "s⁻¹"}, {"measurement": "Km", "setting": "[8]", "result": 48, "unit": "µM"}, {"measurement": "kcat", "setting": "[8]", "result": 14.3, "unit": "s⁻¹"}, {"measurement": "Km", "setting": "[9]", "result": 7, "unit": "µM"}, {"measurement": "kcat", "setting": "[9]", "result": 1, "unit": "s⁻¹"}, {"measurement": "Km", "setting": "[10]", "result": 61, "unit": "µM"}, {"measurement": "kcat", "setting": "[10]", "result": 20.1, "unit": "s⁻¹"}, {"measurement": "Km", "setting": "[11]", "result": 140, "unit": "µM"}, {"measurement": "kcat", "setting": "[11]", "result": 683, "unit": "s⁻¹"}, {"measurement": "Km", "setting": "[12]", "result": 206, "unit": "µM"}, {"measurement": "kcat", "setting": "[12]", "result": 1010, "unit": "s⁻¹"}, {"measurement": "Km", "setting": "[13]", "result": 95, "unit": "µM"}, {"measurement": "kcat", "setting": "[13]", "result": 16.4, "unit": "s⁻¹"}, {"measurement": "kcat/Km", "setting": "[14]", "result": 0.32}, {"measurement": "kcat/Km", "setting": "[15]", "result": 0.29}, {"measurement": "kcat/Km", "setting": "[16]", "result": 2.2}, {"measurement": "kcat/Km", "setting": "[17]", "result": 0.28}, {"measurement": "kcat/Km", "setting": "[18]", "result": 0.26}, {"measurement": "kcat/Km", "setting": "[19]", "result": 0.14}, {"measurement": "kcat/Km", "setting": "[20]", "result": 0.3}, {"measurement": "kcat/Km", "setting": "[21]", "result": 0.14}, {"measurement": "kcat/Km", "setting": "[22]", "result": 0.33}, {"measurement": "kcat/Km", "setting": "[23]", "result": 4.88}, {"measurement": "kcat/Km", "setting": "[24]", "result": 4.91}, {"measurement": "kcat/Km", "setting": "[25]", "result": 0.17}]}]}
